Assay outcomes: PubChem BioAssay, several laboratories
A selection: hits, their analogues and other compounds. The true share with any hit is near 1%.
DDE Tn7 FP inh – inhibitors of Tn7 peptide binding to human fibrin DD(E) | inhibition, % at 8.3 µM | P02675 | 370,000 compounds, 0.13% hits | FP displacement of FITC-Tn7 peptide from fibrin DD(E); 0% = median of compound wells per plate;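 active means inhibition above the mean of compounds falling within the control limits plus 3 SD of them, cut at about 14% in these data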;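 further: 0% = plate median of compound wells and 100% = 10 µM Aha-Tn7 peptide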
Target sequence (P02675 whole entry, looked up): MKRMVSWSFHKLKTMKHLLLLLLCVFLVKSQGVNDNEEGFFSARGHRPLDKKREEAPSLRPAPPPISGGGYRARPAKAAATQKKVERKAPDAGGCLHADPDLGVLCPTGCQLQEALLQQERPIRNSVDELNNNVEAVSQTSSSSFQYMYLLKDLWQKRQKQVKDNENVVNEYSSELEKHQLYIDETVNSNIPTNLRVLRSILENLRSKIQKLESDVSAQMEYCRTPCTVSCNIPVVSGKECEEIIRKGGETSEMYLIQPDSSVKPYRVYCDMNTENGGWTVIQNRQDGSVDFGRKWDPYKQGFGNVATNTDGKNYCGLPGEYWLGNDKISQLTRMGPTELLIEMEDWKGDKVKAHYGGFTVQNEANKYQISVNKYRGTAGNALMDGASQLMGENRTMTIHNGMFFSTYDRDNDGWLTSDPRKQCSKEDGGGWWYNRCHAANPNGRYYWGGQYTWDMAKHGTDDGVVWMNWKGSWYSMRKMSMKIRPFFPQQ
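system = human fibrin DD(E) protein | quantity = DD(E) 2 µM final | medium = Tris/NaCl/CaCl2 buffer, pH 7.8 | also added = labelled Tn7 tracer, 0.1 µM | compound dosing = single point at 8.3 µM | timing = compound with protein 10 min, then 3 h after probe, room temperature | signal = FP measurement | benchmarks = Aha-Tn7 high control | repeats = one replicate per compound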
PKA-R2B activ – activators of human PKA-R2B complex; P22694+P31323; AID 504700; PKA-R2B holoenzyme dissociation, Cy5-IP20 fluorescence polarization; R2B truncated from residue 108, S112A mutant; 0% DMSO only, 100% 113 µM cGMP; 340,000 compounds, 0.079% hits; activation, % at 11.4 µM;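 active means activation above a cutoff set at the mean over all compounds plus 3 SD, cut at about 18% in these data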;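 further: higher means more holoenzyme dissociation and a rise in polarization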
PKA-R1A act – activators of PKA-R1A complex. P00514+P68181. PKA-R1A dissociation, Cy5-IP20 fluorescence polarization; scaled: DMSO 0%, 113 µM cGMP 100%. activation, % at 11.4 µM. 340,000 compounds, 0.083% hits. AID 504707;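 active means percent activation above the mean of all tested compounds plus 3 SD, cut at about 19% in these data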;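 further: higher means more PKAc released from R1A so a rise in polarization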
Tn6 DDE FP – disrupts Tn6 cyclic peptide binding to fibrin D-Dimer-E complex | 370,000 compounds, 0.21% hits | inhibition, % at 8.3 µM | P02675 | Fibrin DD(E) TRITC-Tn6 fluorescence polarization displacement | AID 720509;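 active means inhibition above a per-campaign cutoff: mean of compounds within control limits plus 3 SD, cut at about 15% in these data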;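 further: 0% = median of all compound wells on the plate and 100% = blocking peptide control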
Neddylation inh – blocks human cullin neddylation | AID 651699 | 360,000 compounds, 0.58% hits | TR-FRET cullin neddylation, biochemical | inhibition, % at 25 µM | P61081+Q13564; in the data active means inhibition above about 36%
Neddyl inh conf – cullin neddylation inhibition, confirmation | shares compounds with Neddylation inh | TR-FRET cullin neddylation biochemical assay | calls only at 25 µM | 1,800 compounds, 13% hits; in the data active means inhibition above about 40%;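 further: neddylation substrate is the cullin 1 ring ligase complex with SKP2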
Active calls of the source: *; i = inactive; . = no result shown; + = active, no number.

SMILES	DDE Tn7 FP inh	PKA-R2B activ	PKA-R1A act	Tn6 DDE FP	Neddylation inh	Neddyl inh conf
O=C(O)Cn1c(-c2ccccc2)nc2ccccc21	5	3	-7	3	19	.
COC(=O)C1=CN(c2ccc(OC)cc2)C=C(C(=O)OC)C1c1cc(OC)c(OC)cc1OC	-2	-20	2	5	59*	.
COC(=O)C1=CN(Cc2cccs2)C=C(C(=O)OC)C1c1ccc(OC)cc1OC	3	-5	-2	3	.	.
Cc1cccc(OC[C@@H](O)CN2CCC(C(O)(c3ccccc3)c3ccccc3)CC2)c1	-1	.	.	-3	.	.
COc1cc2sc(-c3ccc(S(C)(=O)=O)cc3)c(C#CCO)c2cc1OC	-4	-1	12	-3	50*	+
COC(=O)c1[nH]c2ccc(C)cc2c1NC(=O)CCN1CCN(Cc2ccc3c(c2)OCO3)CC1	3	3	-8	4	42*	i
Cc1cc(-n2ccnc2)n2c(nc3ccccc32)c1C#N	-6	-13	-6	4	43*	i
Cc1ccc(-c2c(C#N)c(N)n(-c3ccccc3)c(=O)c2C#N)cc1	-8	-3	-5	3	-79	.
O=C1CN(C(=O)C2CCCCC2)C=CN1CCc1ccccc1Br	-2	.	.	-1	.	.
CNC(=O)COC(=O)c1ccc(-c2nc3ccccc3s2)s1	4	2	-6	0	40*	i
CC1OC(OC2C(Oc3c(-c4ccc(O)cc4)oc4cc(O)cc(O)c4c3=O)OC(COC3O[C@@H](C)[C@H](O)[C@@H](O)C3O)C(O)C2O)C(O)C(O)C1O (stereo partly specified)	3	-2	6	2	-17	.
CCOC(=O)Cc1c(C)nc2c(-c3ccccc3)c[nH]n2c1=O	1	-8	-2	-3	.	.
Cc1c(Cc2ccccc2)c(=O)oc2c(C)c(OCc3nn[nH]n3)ccc12	5	-12	-11	6	41*	i
Cc1cc2oc(=O)cc(CSc3nc(N)cc(N)n3)c2cc1C(C)C	3	-2	-3	9	-5	.
COc1ccccc1NC(=O)CSc1nc2c(sc3ccccc32)c(=O)n1CCN(C)C	0	-4	-8	-2	9	.
C[C@H]1[C@@H](N(C)Cc2cccs2)CC[C@@]23CCCN2C(=O)CCC[C@@H]13	4	.	.	2	.	.
Cc1cc2[nH]c3ccccc3c2c(C)n1	-1	2	1	-3	40*	i
CCCC1CCC2(CCCN2CCOC(=O)Nc2ccccc2OC)CC1 (stereo unspecified)	-7	.	.	0	.	.
Cc1ncc(CC(=O)n2cc(C(=O)c3cc(F)ccc3O)cn2)s1	4	-4	-17	4	41*	i
CCOC(=O)CNC(=O)c1sc(NC(=O)c2ccccc2F)nc1C	8	-20	2	5	44*	+
COc1nccnc1NS(=O)(=O)c1ccc(NC(=S)NC(=O)/C=C/c2ccc(F)cc2)cc1	-2	11	-2	-3	1	.
Cc1c(C)c2ccc(OC(C)C(=O)NCCCN3CCOCC3)c(C)c2oc1=O (stereo unspecified)	1	3	-1	3	46*	i
Cc1c(OC(C)C(=O)NCCN2CCOCC2)ccc2c3c(c(=O)oc12)CCC3 (stereo unspecified)	0	-9	-15	2	.	.
COCC(=O)Nc1ccc2c(c1)C(=O)N(C)[C@@H]1CC[C@@H](CC(=O)OC)O[C@H]1CO2	2	.	.	6	.	.
O=C(CN1CCOCC1)N(c1ccccc1)c1ccc2ccccc2c1	0	0	-2	-4	5	.
SMILES	DDE Tn7 FP inh	PKA-R2B activ	PKA-R1A act	Tn6 DDE FP	Neddylation inh	Neddyl inh conf
Cc1cccc(-c2n[nH]c(=S)n2/N=C/C=C/c2ccco2)c1	3	0	-8	-9	60*	i
NCCCCc1ccc2ccc3cccc4ccc1c2c34	5	-3	3	-6	52*	i
Nc1cccc2c(=O)[nH][nH]c(=O)c12	-14	i	i	4	48*	+
COc1ccc(/C=N/NC(=O)c2cc3c(OC)ccc(OC)c3[nH]2)cc1O	2	9	-4	-22	41*	.
O=C(c1ccccc1)c1ccccc1C(=O)c1ccccc1	-1	7	-9	0	5	.
CCCCCCCCNS(=O)(=O)/C=C/c1ccc(OC)cc1CNC(=O)OC(C)(C)C	-3	.	.	6	.	.
CC1CCc2c(sc(NC(=O)c3ccccc3C(=O)O)c2C#N)C1 (stereo unspecified)	-6	1	3	2	2	.
CC(=O)Oc1ccc(C#C/C=C2\c3ccccc3C(=O)N2c2ccccc2)cc1	.	-2	7	.	0	.
O=C(O)CCc1ccc(-c2ccccc2)n1CC1CCCO1 (stereo unspecified)	3	8	-7	-2	52*	.
COc1cccc(C=NNC(=O)CCCC(=O)NN=Cc2cccc(OC)c2)c1	-2	-4	6	1	9	.
CCc1ccc(C2C(C#N)=C(N)Oc3cc(N)ccc32)cc1 (stereo unspecified)	-9	-2	7	-4	44*	i
O=c1c2ccccc2nc2ccc(NCc3ccco3)nn12	0	-7	0	-4	41*	i
CCCCCCCCN1C(=O)[C@@H](CC(=O)N2CCCCC2)C[C@@]2(C(=O)OC)C1=C[C@H](C1CCCC1)O[C@@H]2C	3	.	.	3	.	.
CCN(CC)C(=O)c1sc2nc(-c3ccccn3)[nH]c(=O)c2c1C	6	0	-4	-1	15	.
Oc1ccc2c(c1)oc1cc(O)ccc12	6	-5	0	5	41*	i
O=C(NC1CCCCC1)C(c1ccc(C(F)(F)F)cc1)n1c(=O)c(-c2ccccc2)nc2ccccc21 (stereo unspecified)	11	.	.	-2	41*	i
CCCCCNC(=O)C(C1CC1)n1c(=O)c(-c2ccccc2)nc2ccccc21 (stereo unspecified)	-5	.	.	3	45*	.
COc1ccc2cc3cc(C(=O)N4CCN(C5CCCCC5)CC4)oc3nc2c1	.	-7	-11	.	.	.
CC(=O)Nc1ccc2c(COC(=O)[C@H](C)N3C(=O)C4CCCCC4C3=O)cc(=O)oc2c1 (stereo partly specified)	-5	-15	-5	8	.	.
O=C(NCc1cccs1)c1cnn2cccnc12	-3	1	8	-5	36	.
CC(C)(C)C1=Nn2c(nnc2-c2ccc(C(C)(C)C)cc2)SC1	2	.	.	6	.	.
COc1cccc(/C=C/C(=O)OCC(=O)NCCC2=CCCCC2)c1OC	-1	-5	-21	8	41*	i
Cc1nc(Nc2cccc(C(C)O)c2)c2nnn(Cc3ccccc3F)c2n1 (stereo unspecified)	-4	5	-8	-2	40*	i
N#CCn1c2ccccc2c2nc3ccccc3nc21	-4	-15	-11	1	45*	i
O=C(/C=C/c1ccccc1)Nn1c(-c2cccs2)nc2ccccc2c1=O	-5	1	0	-12	5	.
